Assay results published in paper PMC2743929 (Cell calcium, 2009).

Columns and labels:
[1] = low to moderate affinity Ca2+ dye; stated property, no reference given; cited from earlier work
[2] = test system: native skeletal muscle RyR1; experiment: [3H]ryanodine binding to SR vesicles; format: biochemical; conditions: for Ryanodine binding: mean ±SEM, SEM
[3] = test system: native skeletal muscle RyR1; experiment: Ca2+ release from SR vesicles; format: biochemical
How it was run: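 SR vesicles in 100mM KH₂PO₄ (pH7), 4mM MgCl₂, 1mM Na₂ATP, 0.5mM antipyrylazo III; extravesicular Ca²⁺ followed as OD at 710nm. Additions in sequence: 1μM thapsigargin, then peptide, then 5μM ruthenium red, then 1.5μg/ml A23187. n=3; paired or unpaired Student's t-test, P<0.05.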

native RyR1 = experiment: Single channel recording in lipid bilayers; format: biochemical; conditions: for effect on RyR1 channel activity (open probability), in words: n=3 (Fig. 6)
How it was run: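 Native RyR1 vesicles fused into lipid bilayers. After incorporation, cis contained 230mM CsCH₃O₃S, 20mM CsCl, 10mM TES, 500mM mannitol, 100μM free Ca²⁺, pH7.4; trans was made symmetrical at 230mM CsCH₃O₃S. Potential alternated between -40 and +40mV every 30s. Open probability from one to two 30s periods, with threshold ~20% of maximal conductance. Control, then 100μM peptide; n=3.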

[4] = test system: ASI(+)RyR1-expressing dyspedic myotubes; experiment: Intracellular Ca2+ measurement; format: cell-based, mice; conditions: 500μM, 45s application (Fig. 2)
How it was run: (§1)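 RyR1-null mouse myotubes in primary culture; nuclear cDNA injection where applicable, expressing cells marked by co-injected cherry red cDNA (0.005μg/μl). Loaded 25min at room temperature with 5μM fura-FF AM in HEPES Ringer's, pH7.4. Ratio 340/380nm (510nm emission) every 350ms. Sequence: 500μM 4-cmc for 45s, 60s wash, zero-Ca²⁺ ICE for 120s, then 10mM Ca²⁺ plus 10μM ionomycin. Peak responses compared by ANOVA/Dunnett's test.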

[5] = test system: ASI(-)RyR1-expressing dyspedic myotubes; experiment: Intracellular Ca2+ measurement; format: cell-based, mice; conditions: 500μM, 45s application (Fig. 2)
How it was run: as §1

[6] = test system: non-expressing dyspedic (RyR1-null) myotubes; experiment: Intracellular Ca2+ measurement; format: cell-based, mice; conditions: 500μM (Fig. 2B)
How it was run: as §1

[7] = substance alone, 10μM Ca2+, versus control, n=3 (Fig. 5A, 7)

CC(=O)OCOC(=O)CN(CC(=O)OCOC(C)=O)c1cc2oc(-c3ncc(C(=O)OCOC(C)=O)o3)cc2cc1OCCOc1c(N(CC(=O)OCOC(C)=O)CC(=O)OCOC(C)=O)ccc(F)c1F [fura-FF]
Kd [1]: 5.5 µM

^3471TADSKSKMAK-----------SGGSDQERTKKKRRG^3500 [ASI(-)]
effect on [3H]ryanodine binding if channels first activated by 100μM peptide A, in words ([2]; 10μM Ca2+, competition (Fig. 7A&B)): failed to significantly increase
[3H]ryanodine binding achievable ([2]; 10μM caffeine plus 100μM peptide, 10μM Ca2+ (Fig. 7C)): > 250 % control
effect on [3H]ryanodine binding, in words ([2]; 100μM peptide, [Ca2+] ≥10μM, n=3 (Fig. 8A)): significantly increased
Ryanodine binding ([2]; 500μM ASI(-) plus 100μM DP4): 339±32 % control
Ryanodine binding ([2]; 500μM peptide alone, SR vesicles, 37°C, 15nM [3H]ryanodine): 190±1 % of control
effect on [3H]ryanodine binding, in words [2, 7]: significantly increased
effect on Ca2+ release from SR vesicles, in words ([3]; initial rate, peptide minus thapsigargin, n=3 (Fig. 5B&E)): significantly increased
effect on RyR1 channel activity (open probability), in words (native RyR1; +40mV, 100μM peptide): significant inhibition
effect on RyR1 channel activity (open probability), in words (native RyR1; -40mV): significant activation

Cc1cc(O)ccc1Cl [4-cmc, 4-chloro-m-cresol]
effect on intracellular Ca2+, in words [4]: rapid increase
effect on intracellular Ca2+, in words [5]: rapid increase
effect on intracellular Ca2+, in words [6]: not in non-expressing dyspedic myotubes

Cn1c(=O)c2c(ncn2C)n(C)c1=O [Caffeine, caffeine, reference compound]
effect on [3H]ryanodine binding, in words [2, 7]: significantly increases

^3471TADSKSKMAK-----------SGGSDQERTAAKLRG^3500 [ASI(mutant)]
effect on [3H]ryanodine binding, in words [2, 7]: only marginally increased
effect on Ca2+ release from SR vesicles, in words ([3]; 10μM peptide, n=3 (Fig. 5E)): did not increase
effect on initial Ca2+ release from SR vesicles, in words ([3]; 100μM peptide, n=3 (Fig. 5C-E)): small increase
effect on channel activity, in words (native RyR1; data not shown): no effect
